How the values were obtained:
[1] = tested on: Rattus norvegicus; experiment: Neurotoxicity in rat at 30 mg/kg, ip after 4 hrs by rotarod test; format: toxicity, organism-based; conditions: in vivo
[2] = tested on: Rattus norvegicus; experiment: Neurotoxicity in rat at 30 mg/kg, po after 1 hr by rotarod test; format: toxicity, organism-based; conditions: in vivo
[3] = Neurotoxicity in ip dosed mouse after […] by rotarod test; format: toxicity, organism-based; conditions: in vivo
[4] = tested on: Mus musculus; experiment: Neurotoxicity in mouse at 40 mg/kg, ip after 2 hrs by rotarod test; format: toxicity, organism-based; conditions: in vivo
[5] = tested on: Mus musculus; experiment: Neurotoxicity in mouse at 40 mg/kg, ip after […] by rotarod test; format: toxicity, organism-based; conditions: in vivo
[6] = tested on: Mus musculus; experiment: Neurotoxicity in mouse at 20 mg/kg, ip after 4 hrs by rotarod test; format: toxicity, organism-based; conditions: in vivo
[7] = tested on: Mus musculus; experiment: Neurotoxicity in mouse at 30 mg/kg, ip after 4 hrs by rotarod test; format: toxicity, organism-based; conditions: in vivo
Procedure, shortened: (§1)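 Mice were dosed ip with compound suspended in 0.5% methylcellulose. Rotarod: a 1 in. knurled rod turning at 6 rpm. Neurotoxicity was scored as failure to stay on the rod for at least 1 min in each of three trials. Results are given as the number of animals affected out of the number tested.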

[8] = tested on: Vibrio harveyi; experiment: Mutagenicity in Vibrio harveyi BB7XM assessed as number of colonies after 48 hrs (reference value: 14 no_unit); format: ADME, organism-based; conditions: in vivo
Procedure, shortened: (§2)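 Vibrio harveyi mutagenicity test: test compound was added to exponentially growing cultures (A600 = 0.1, 30 °C) and grown to OD600 0.3–0.4. Then 5 × 10^6 cells were plated on BOSS agar with neomycin (final 100 µg/mL) and incubated 48 h at 30 °C. Neomycin-resistant colonies were counted. Triplicate; controls were water, DMSO and NQNO 40 ng/mL.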

[9] = tested on: Rattus norvegicus; experiment: Neurotoxicity in rat at 30 mg/kg, ip after 2 hrs by rotarod test; format: toxicity, organism-based; conditions: in vivo
[10] = tested on: Vibrio harveyi; experiment: Mutagenicity in Vibrio harveyi BB7X assessed as number of colonies after 48 hrs (reference value: 15 to 16 no_unit); format: ADME, organism-based; conditions: in vivo; procedure, shortened: as §2
[11] = tested on: Rattus norvegicus; experiment: Neurotoxicity in rat at 30 mg/kg, ip after 0.5 hrs by rotarod test; format: toxicity, organism-based; conditions: in vivo
[12] = tested on: Vibrio harveyi; experiment: Mutagenicity in Vibrio harveyi BB7 assessed as number of colonies after 48 hrs (reference value: 13 to 14 no_unit); format: ADME, organism-based; conditions: in vivo; procedure, shortened: as §2
[13] = tested on: Vibrio harveyi; experiment: Antimutagenic activity against Vibrio harveyi BB7M assessed as inhibition of NQNO-induced mutagenicity after 48 hrs; format: functional
Procedure, shortened: (§3)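 V. harveyi cultures grown exponentially to A600 0.1 at 30 °C, exposed to test compound for 15 min, then to NQNO, and grown on to A600 0.3–0.4. 5 × 10⁶ cells plated on BOSS agar with neomycin (100, final). Neomycin-resistant colonies counted after 48 h at 30 °C. Result given as % inhibition of NQNO mutagenicity; three independent repeats.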

[14] = tested on: Mus musculus; experiment: Neurotoxicity in mouse at 40 mg/kg, ip after 1 hr by rotarod test; format: toxicity, organism-based; conditions: in vivo
[15] = in vitro; conditions: mouse, liver microsomes
[16] = tested on: Mus musculus; experiment: Neurotoxicity in mouse at 300 mg/kg, ip after 0.5 hrs by rotarod test; format: toxicity, organism-based; conditions: in vivo; procedure, shortened: as §1
[17] = tested on: Vibrio harveyi; experiment: Antimutagenic activity against Vibrio harveyi BB7XM assessed as inhibition of NQNO-induced mutagenicity after 48 hrs; format: functional; procedure, shortened: as §3
[18] = tested on: Mus musculus; experiment: Anticonvulsant activity in ip dosed mouse assessed as protection against maximal electric shock-induced seizures measured after […]; format: functional
[19] = in vitro; conditions: mouse, liver microsomes; remark: listed apart in the source
[20] = tested on: Rattus norvegicus; experiment: Neurotoxicity in rat at 30 mg/kg, po after 0.5 hrs by rotarod test; format: toxicity, organism-based; conditions: in vivo
[21] = tested on: Mus musculus; experiment: Neurotoxicity in mouse at 20 mg/kg, ip after 0.5 hrs by rotarod test; format: toxicity, organism-based; conditions: in vivo
[22] = tested on: Mus musculus; experiment: Neurotoxicity in mouse at 20 mg/kg, ip after […] by rotarod test; format: toxicity, organism-based; conditions: in vivo
[23] = tested on: Rattus norvegicus; experiment: Neurotoxicity in rat at 30 mg/kg, po after 2 hrs by rotarod test; format: toxicity, organism-based; conditions: in vivo
[24] = tested on: Vibrio harveyi; experiment: Antimutagenic activity against Vibrio harveyi BB7 assessed as inhibition of NQNO-induced mutagenicity after 48 hrs; format: functional; procedure, shortened: as §3
[25] = tested on: Rattus norvegicus; experiment: Toxicity in pilocarpine-induced status epilepticus Sprague-Dawley rat assessed as death at 100 mg/kg, ip after […]; format: organism-based; conditions: in vivo
[26] = tested on: Rattus norvegicus; experiment: Neurotoxicity in rat at 30 mg/kg, po after 4 hrs by rotarod test; format: toxicity, organism-based; conditions: in vivo
[27] = tested on: Mus musculus; experiment: Neurotoxicity in mouse at 20 mg/kg, ip after 2 hrs by rotarod test; format: toxicity, organism-based; conditions: in vivo
[28] = tested on: Mus musculus; experiment: Neurotoxicity in mouse at 40 mg/kg, ip after 4 hrs by rotarod test; format: toxicity, organism-based; conditions: in vivo
[29] = tested on: Mus musculus; experiment: Neurotoxicity in mouse at 20 mg/kg, ip after 1 hr by rotarod test; format: toxicity, organism-based; conditions: in vivo
[30] = tested on: Mus musculus; experiment: Neurotoxicity in mouse at 100 mg/kg, ip after 0.5 hrs by rotarod test; format: toxicity, organism-based; conditions: in vivo; procedure, shortened: as §1
[31] = tested on: Rattus norvegicus; experiment: Neurotoxicity in rat at 30 mg/kg, ip after 1 hr by rotarod test; format: toxicity, organism-based; conditions: in vivo
[32] = tested on: Vibrio harveyi; experiment: Mutagenicity in Vibrio harveyi BB7M assessed as number of colonies after 48 hrs (reference value: 13 to 14 no_unit); format: ADME, organism-based; conditions: in vivo; procedure, shortened: as §2
[33] = tested on: Rattus norvegicus; experiment: Neurotoxicity in rat at 30 mg/kg, po after […] by rotarod test; format: toxicity, organism-based; conditions: in vivo
[34] = tested on: Rattus norvegicus; experiment: Neurotoxicity in rat at 30 mg/kg, ip after […] by rotarod test; format: toxicity, organism-based; conditions: in vivo
[35] = tested on: Mus musculus; experiment: Anticonvulsant activity in ip dosed mouse assessed as protection against subcutaneous pentylenetetrazol-induced seizures measured after […]; format: functional
[36] = Retention time of the compound in mouse liver microsomes at 20 uM preincubated for 15 mins followed by addition of NADPH-regenerating system measured after 5 to 90 mins by […] analysis; format: ADME
Procedure, shortened: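 Mouse liver microsomes (0.4 mg/mL) with test compound (20 µM) in 100 mM potassium phosphate, pH 7.4, were preincubated 15 min at 37 °C. An NADPH-regenerating system was then added and incubation ran 5–90 min at 37 °C. Levallorphan (20 µM) served as internal standard, and reactions were quenched with perchloric acid. The supernatant was analysed by UPLC/MS. Duplicate incubations.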

[37] = tested on: Mus musculus; experiment: Neurotoxicity in mouse at 30 mg/kg, ip after 0.5 hrs by rotarod test; format: toxicity, organism-based; conditions: in vivo; procedure, shortened: as §1
[38] = tested on: Mus musculus; experiment: Neurotoxicity in mouse at 30 mg/kg, ip after 2 hrs by rotarod test; format: toxicity, organism-based; conditions: in vivo

Cc1cccc(C)c1OCCOCCN[C@@H](C)CO
Activity [1]: Non-toxic
Activity [2]: Non-toxic
TD50 at […] [3]: 39.2 mg/kg
Activity [4]: Non-toxic
Activity [5]: Toxic
Activity [6]: Non-toxic
Activity [7]: Non-toxic
Activity [8]: 18
Activity [9]: Non-toxic
Activity [10]: 22
Activity [11]: Non-toxic
Activity [12]: 15
inhibition (INH) [13]: 69%
Activity [14]: Non-toxic
half-life at 20 µM [15]: 37 min
Activity [16]: Toxic
inhibition (INH) [17]: 5%
ED50 [18]: 11.3 mg/kg
microsomal CLint at 20 µM [19]: 47 µL/min/mg
Activity [20]: Non-toxic
Activity [21]: Non-toxic
Activity [22]: Non-toxic
Activity [23]: Non-toxic
inhibition (INH) [24]: 70%
Activity [25]: Non-toxic
Activity [26]: Non-toxic
Activity [27]: Non-toxic
Activity [28]: Non-toxic
Activity [29]: Non-toxic
Activity [30]: Toxic
Activity [31]: Non-toxic
Activity [32]: 26
Activity [33]: Non-toxic
Activity [34]: Non-toxic
ED50 [35]: > 43 mg/kg
Retention_time [36]: 3.8 min

Cc1cccc(C)c1OCCOCCN[C@@H](C)CO.Cl
Activity [1]: Non-toxic
Activity [2]: Non-toxic
Activity [37]: Non-toxic
Activity [7]: Non-toxic
Activity [9]: Non-toxic
Activity [11]: Non-toxic
Activity [38]: Non-toxic
Activity [16]: Toxic
Activity [20]: Non-toxic
Activity [23]: Non-toxic
Activity [26]: Non-toxic
Activity [30]: Non-toxic
Activity [31]: Non-toxic
Activity [33]: Non-toxic
Activity [34]: Non-toxic
